{"data": "Results collected from several papers", "effect on": "cell growth or viability", "note": "Lines come from different studies, so protocols differ."}
{"SMILES": "COc1c(Cl)cccc1Nc1c(-c2ccncc2OC[C@@H]2COCCO2)[nH]c2c1C(=O)NCC2", "cell line": "NCI-H2170", "test": "ATP luminescence", "IC50": "0.0246 µM"}
{"SMILES": "O=C(NO)Nc1nc2ccc(Br)cc2c(=O)n1-c1ccccc1", "cell line": "NIH3T3", "test": "MTT", "conditions": "48 h", "IC50": "122 µM"}
{"SMILES": "Nc1cc2cccnc2c2ncccc12", "cell line": "HFF-1", "test": "MTT", "conditions": "48 h, dark", "IC50": "13 µM"}
{"SMILES": "CCOc1cc2ncc(C#N)c(Nc3ccc(OCc4ccccn4)c(Cl)c3)c2cc1NC(=O)/C=C/CN(C)C", "cell line": "NCI-H2170", "test": "ATP luminescence", "IC50": "0.0057 µM"}
{"SMILES": "COc1cccc2c1C(=O)c1c(O)c3c(c(O)c1C2=O)C[C@@](O)(C(=O)CO)C[C@@H]3O[C@H]1C[C@H](N)[C@H](O)[C@H](C)O1", "cell line": "HUVEC", "test": "MTT", "conditions": "24 h", "IC50": "31.2 µM"}
{"SMILES": "CC(=O)Nc1ccc(O)cc1", "cell line": "NIH3T3", "conditions": "96 h, 3D culture", "IC50": "277 µM"}
{"SMILES": "CN(C)C(=O)c1cc2cnc(Nc3ccc(-c4ccc5c(=O)cc(N6CCOCC6)oc5c4)cc3)nc2n1C1CCCC1", "cell line": "Kelly", "test": "ATP luminescence", "conditions": "72 h", "IC50": "0.19 µM"}
{"SMILES": "O=C(Nc1ccc(-c2ccc3ncn(Cc4ccccc4)c(=O)c3c2)cn1)c1ccc(F)cc1", "cell line": "A549", "test": "CCK-8", "conditions": "72 h", "IC50": "> 10 µM"}
{"SMILES": "COc1ccccc1/C=N/N=C1\\C(=O)Nc2ccccc21", "cell line": "HUVEC", "test": "MTT", "conditions": "48 h", "IC50": "112 µg/mL"}
{"SMILES": "COc1cc(C(=O)c2nc(-c3ccnc4[nH]ccc34)c[nH]2)cc(OC)c1OC", "cell line": "PC-3", "test": "MTS", "conditions": "72 h", "IC50": "0.0301 µM"}
{"SMILES": "NNc1nc2ccc(Br)cc2c(=O)n1-c1ccccc1", "cell line": "NIH3T3", "test": "MTT", "conditions": "48 h", "IC50": "102 µM"}
{"SMILES": "Cc1c(C)c2c(c(C)c1O)CCC(C)(COc1ccc(CC3SC(=O)NC3=O)cc1)O2 (stereo not shown)", "cell line": "NIH3T3", "conditions": "96 h, 3D culture", "IC50": "246 µM"}
{"SMILES": "NNc1nc2c(Cl)cc(Cl)cc2c(=O)n1-c1ccc(Cl)cc1", "cell line": "NIH3T3", "test": "MTT", "conditions": "48 h", "IC50": "48.6 µM"}
{"SMILES": "O=C1Nc2ccccc2/C1=N/N=C/c1cccc([N+](=O)[O-])c1", "cell line": "HUVEC", "test": "MTT", "conditions": "48 h", "IC50": "119 µg/mL"}
{"SMILES": "NNc1nc2ccc(Br)cc2c(=O)n1-c1ccc(F)cc1", "cell line": "NIH3T3", "test": "MTT", "conditions": "48 h", "IC50": "> 200 µM"}
{"SMILES": "CC1=CC(=O)C(C(C)C)=CC1=O", "cell line": "U-251", "test": "SRB", "conditions": "48 h", "IC50": "36.9 µM"}
